According to ChEMBL document CHEMBL3739264, “Synthesis and bio-evaluation of novel quinolino-stilbene derivatives as potential anticancer agents” (Bioorg Med Chem, 2015):
Calls of active or inactive are those of the source. The calls are words filed in the database; no cut-off is given here.

Assays:
[1] = Cell cycle arrest in human MCF10A cells assessed as accumulation at G0-G1 phase at 6 uM after 48 hrs by flow cytometry analysis relative to control; assay type: functional, cell-based; settings: MCF-10A
In short: (§1)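 About 1 × 10^6 cells per plate seeded overnight, then treated with compound and harvested at set times. Cells fixed in 75% ethanol at -20°C for 12-24 h and stained 1 h with 100 µg/ml PI, 100 µg/ml RNase A and 0.3% NP-40 in PBS. DNA content measured by flow cytometry; phase fractions compared with sham-treated cells.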

MDA-MB-231 [2] = assay: Cell cycle arrest in human MDA-MB-231 cells assessed as accumulation at G0-G1 phase at 6 uM after 12 hrs by flow cytometry analysis relative to control; assay type: functional; in short: as §1
MDA-MB-231 [3] = assay: Cell cycle arrest in human MDA-MB-231 cells assessed as accumulation at G2/M phase at 6 uM after 12 hrs by flow cytometry analysis relative to control; assay type: functional; in short: as §1
HeLa [4] = assay: Induction of apoptosis in human HeLa cells assessed as increase of PARP cleavage at 6 uM after 48 hrs by Western blot analysis; assay type: functional, cell-based
In short: (§2)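 HeLa cells were sham-treated or given 6 µM and collected at set times. Lysed on ice in Tris pH 7.4/NaCl/EDTA/1% Triton X-100 with PMSF and protease inhibitors. 30-40 µg protein run on 8 or 10% gels, blotted to PVDF, probed overnight at 4°C and detected by ECL. Band levels normalized to GAPDH.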

HeLa [5] = assay: Increase of cyclin-B level in human HeLa cells at 6 uM after 48 hrs by Western blot analysis; assay type: functional, cell-based; in short: as §2
HeLa [6] = assay: Induction of mitosis arrest in human HeLa cells assessed as condensation of chromosome at 6 uM after 12 hrs using DAPI staining by immunofluorescence microscopic analysis; assay type: functional, cell-based
In short: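 HeLa cells on coverslips treated 12 h, fixed in ice-cold methanol at -20°C. Stained with anti-α-tubulin and anti-lamin A (primary 1:200 overnight at 4°C, fluorescent secondary 1 h) and DAPI for DNA. Mitotic morphology scored by fluorescence microscopy.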

[7] = Antiproliferative activity against human 184B5 cells after 72 hrs by SRB assay; assay type: cell-based; settings: 184B5, 72 h
In short: (§3)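 Cells seeded at 4,000-5,000/well for 16 h, then exposed 72 h to serial dilutions of compound in DMSO; sham DMSO as 100% and TCA-treated wells as 0%. Fixed in 10% TCA at 4°C for 1 h, stained with 0.4% SRB for 30 min, dye solubilised in 10 mmol Tris pH 10.5, read at 540 nm. IC50 from sigmoidal dose-response curves; two biological replicates, four technical each.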

[8] = Cell cycle arrest in human MCF10A cells assessed as accumulation at G2/M phase at 6 uM after 12 hrs by flow cytometry analysis relative to control; assay type: functional, cell-based; settings: MCF-10A; in short: as §1
HeLa [9] = assay: Cell cycle arrest in human HeLa cells assessed as accumulation at sub-G1 phase at 6 uM after 12 hrs by flow cytometry analysis relative to control; assay type: functional; in short: as §1
HeLa [10] = assay: Increase of histone 3 phosphorylation at Ser10 level in human HeLa cells at 6 uM after 48 hrs by Western blot analysis; assay type: functional, cell-based; in short: as §2
MDA-MB-231 [11] = assay: Cell cycle arrest in human MDA-MB-231 cells assessed as accumulation at sub-G1 phase at 6 uM after 24 hrs by flow cytometry analysis relative to control; assay type: functional
In short: (§4)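 Cells seeded overnight at about 1 × 10^6 per plate, treated next morning, and harvested at set times. Fixed in 75% ethanol at -20°C for 12-24 h, then stained 1 h in PBS with 0.3% NP-40, 100 µg/ml RNase A and 100 µg/ml propidium iodide. Phase distribution read from DNA content by flow cytometry against sham-treated cells.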

HeLa [12] = assay: Cell cycle arrest in human HeLa cells assessed as accumulation at G2/M phase at 6 uM after 12 hrs by flow cytometry analysis relative to control; assay type: functional; in short: as §1
HeLa [13] = assay: Cell cycle arrest in human HeLa cells assessed as accumulation at G0-G1 phase at 6 uM after 24 hrs by flow cytometry analysis relative to control; assay type: functional; in short: as §1
[14] = Cell cycle arrest in human MCF10A cells assessed as accumulation at G0-G1 phase at 6 uM after 24 hrs by flow cytometry analysis relative to control; assay type: functional, cell-based; settings: MCF-10A; in short: as §1
MDA-MB-231 [15] = assay: Cell cycle arrest in human MDA-MB-231 cells assessed as accumulation at sub-G1 phase at 6 uM after 72 hrs by flow cytometry analysis relative to control; assay type: functional; in short: as §4
[16] = Cell cycle arrest in human MCF10A cells assessed as accumulation at G0-G1 phase at 6 uM after 72 hrs by flow cytometry analysis relative to control; assay type: functional, cell-based; settings: MCF-10A; in short: as §1
[17] = Cell cycle arrest in human MCF10A cells assessed as accumulation at S phase at 6 uM after 48 hrs by flow cytometry analysis relative to control; assay type: functional, cell-based; settings: MCF-10A; in short: as §1
[18] = Cell cycle arrest in human MCF10A cells assessed as accumulation at sub-G1 phase at 6 uM after 72 hrs by flow cytometry analysis relative to control; assay type: functional, cell-based; settings: MCF-10A; in short: as §1
HeLa [19] = assay: Cell cycle arrest in human HeLa cells assessed as accumulation at S phase at 6 uM after 72 hrs by flow cytometry analysis relative to control; assay type: functional; in short: as §1
MDA-MB-231 [20] = assay: Cell cycle arrest in human MDA-MB-231 cells assessed as accumulation at sub-G1 phase at 6 uM after 12 hrs by flow cytometry analysis relative to control; assay type: functional; in short: as §4
[21] = Cell cycle arrest in human MCF10A cells assessed as accumulation at S phase at 6 uM after 24 hrs by flow cytometry analysis relative to control; assay type: functional, cell-based; settings: MCF-10A; in short: as §1
HeLa [22] = assay: Induction of apoptosis in human HeLa cells assessed as popcorn like morphology at 6 uM after 48 hrs by time lapse microscopy analysis; assay type: functional, cell-based
In short: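 Treated HeLa cells were followed by time-lapse microscopy, with images taken at set time points.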

MDA-MB-231 [23] = assay: Cell cycle arrest in human MDA-MB-231 cells assessed as accumulation at G2/M phase at 6 uM after 72 hrs by flow cytometry analysis relative to control; assay type: functional; in short: as §1
HeLa [24] = assay: Cell cycle arrest in human HeLa cells assessed as accumulation at S phase at 6 uM after 48 hrs by flow cytometry analysis relative to control; assay type: functional; in short: as §1
HeLa [25] = assay: Cell cycle arrest in human HeLa cells assessed as accumulation at sub-G1 phase at 6 uM after 24 hrs by flow cytometry analysis relative to control; assay type: functional; in short: as §1
[26] = Cell cycle arrest in human MCF10A cells assessed as accumulation at S phase at 6 uM after 72 hrs by flow cytometry analysis relative to control; assay type: functional, cell-based; settings: MCF-10A; in short: as §1
MDA-MB-231 [27] = assay: Cell cycle arrest in human MDA-MB-231 cells assessed as accumulation at G0-G1 phase at 6 uM after 24 hrs by flow cytometry analysis relative to control; assay type: functional; in short: as §1
[28] = Cell cycle arrest in human MCF10A cells assessed as accumulation at G2/M phase at 6 uM after 24 hrs by flow cytometry analysis relative to control; assay type: functional, cell-based; settings: MCF-10A; in short: as §1
HeLa [29] = assay: Cell cycle arrest in human HeLa cells assessed as accumulation at G0-G1 phase at 6 uM after 72 hrs by flow cytometry analysis relative to control; assay type: functional; in short: as §1
HeLa [30] = assay: Cell cycle arrest in human HeLa cells assessed as accumulation at G2/M phase at 6 uM after 72 hrs by flow cytometry analysis relative to control; assay type: functional; in short: as §1
MDA-MB-231 [31] = assay: Antiproliferative activity against human MDA-MB-231 cells after 72 hrs by SRB assay; assay type: functional, cell-based; settings: MDA-MB-231, 72 h; in short: as §3

For `FC(F)(F)c1cccc(/C=C\c2cc3ccccc3nc2Cl)c1`, the Activity [1] was 63.6%, the Activity (MDA-MB-231 [2]) was 22.2% and the Activity (MDA-MB-231 [3]) was 47.4%. The Activity (HeLa [4]) was “Active”, the Activity (HeLa [5]) was “Active” and the Activity (HeLa [6]) was “Active”. The IC50 [7] was 6.15 µM, the Activity [8] was 11.4% and the Activity (HeLa [9]) was 3.6%. The Activity (HeLa [10]) was “Active”, the Activity (MDA-MB-231 [11]) was 12.8% and the Activity (HeLa [12]) was 78.9%. It also gave an Activity (HeLa [13]) of 16.2%, an Activity [14] of 49.2% and an Activity (MDA-MB-231 [15]) of 31.3%. The Activity [16] was 70.6%, the Activity [17] was 17.9% and the Activity [18] was 12.1%. It also gave an Activity (HeLa [19]) of 17.7%, an Activity (MDA-MB-231 [20]) of 8.5% and an Activity [21] of 34.3%. The Activity (HeLa [22]) was “Active”, the Activity (MDA-MB-231 [23]) was 14.4% and the Activity (HeLa [24]) was 12.9%. It also gave an Activity (HeLa [25]) of 17.8%, an Activity [26] of 12.1% and an Activity (MDA-MB-231 [27]) of 34%. For the same compound, the Activity [28] was 8.3%, the Activity (HeLa [29]) was 22.9% and the Activity (HeLa [30]) was 12.1%. The IC50 (MDA-MB-231 [31]) was 3.75 µM.
